Assay outcomes: PubChem BioAssay, several laboratories
XBP1 UPR activ: activators of adaptive XBP1 UPR arm, primary screen, cell-based, CHO-XBP1 luciferase reporter, luminescence, uHTS; IRE1-XBP1 UPR activation; percent of tunicamycin response, DMSO as zero; activation, % at 20 µM; 330,000 tested, 0.33% active; AID 463104, 2010;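 active = versus positive control, 20 µM dose yields 30% or more activation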;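 note: 100% = tunicamycin at 10 µg/mL and 0% = DMSO only wells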
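Material: CHO cell line with stable XBP1 luciferase reporter; buffer or medium: F12 medium containing 10% fetal bovine serum; compound: single point, 20 µM final compound, 1% DMSO; incubation: 6 h treatment, 37 °C; measured by: glow luminescence from Steady-Glo reagent; evaluation: activation, % of tunicamycin; control set: tunicamycin high, DMSO low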
CHOP inhibitor: inhibitors of CHOP promoter induction, primary screen, cell-based, unfolded protein response, luciferase reporter; CHO-K1 CHOP-promoter luciferase, tunicamycin-induced, 15-18 h; inhibition, % at 10 µM; 220,000 tested, 3.8% active; AID 2732, 2010;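 active = compounds that reduced the stress-induced luciferase reporter signal by more than about 70% of percent inhibition, limit read from the data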;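 note: 0% = tunicamycin plus vehicle and 100% = wells without tunicamycin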
CTSL1 counter: Fasciola hepatica cathepsin L1 inhibitors, primary screen, counter-screen for PFM18AAP inhibitor project, biochemical, QFRET, fluorogenic peptide substrate | recombinant F. hepatica cathepsin L1, Z-Leu-Arg-MCA fluorescence | inhibition, % at 5.96 µM | 300,000 tested, 0.49% active;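 active = inhibition above the mean of all tested compounds plus 3 SD, set per screening campaign, cut at about 17% in these data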;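 note: 0% = plate median of test compound wells and 100% = 1 µM Z-Phe-Ala-diazomethylketone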
UCH37 inh: inhibitors of human UCH37 deubiquitinase, primary screen, biochemical, Ub-AMC cleavage, fluorescence; purified proteasome/UCH37; inhibition, % (test concentration not listed); 330,000 tested, 0.33% active; Ubiquitin carboxyl-terminal hydrolase isozyme L5 (Homo sapiens), Q9Y5K5;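 active = mean inhibition over replicate wells above about 20%, limit read from the data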;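 note: 0% = compound-free wells with enzyme and 100% = wells lacking proteasome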
Target sequence (Q9Y5K5 whole entry, looked up): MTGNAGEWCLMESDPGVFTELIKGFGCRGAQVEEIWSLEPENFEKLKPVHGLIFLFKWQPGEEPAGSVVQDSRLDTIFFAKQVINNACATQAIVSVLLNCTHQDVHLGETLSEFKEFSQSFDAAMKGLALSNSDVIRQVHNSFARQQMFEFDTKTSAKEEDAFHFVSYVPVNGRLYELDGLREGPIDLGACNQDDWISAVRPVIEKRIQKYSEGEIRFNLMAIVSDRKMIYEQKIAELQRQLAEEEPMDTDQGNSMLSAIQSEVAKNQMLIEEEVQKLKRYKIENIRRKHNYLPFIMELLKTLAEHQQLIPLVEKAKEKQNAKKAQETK
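assay system = human UCH37 enzyme supplied as purified proteasome complex | amount = proteasome at 0.15 nM in the dispensed enzyme solution | schedule = 30 min compound-proteasome preincubation then 25 min substrate reaction, room temperature | measured by = fluorescence, ex 355 nm, em 460 nm | benchmarks = no-proteasome wells (full inhibition) and compound-free wells (no inhibition)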
UPR CHOP act: activators of apoptotic CHOP UPR arm, primary screen, cell-based, CHO-CHOP luciferase reporter, luminescence, uHTS; activation, % at 10 µM; AID 449763, 2010; UPR activation; percent of tunicamycin response over DMSO baseline; 330,000 tested, 0.34% active;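 active = at 10 µM dose, activation of 40% or more, normalized to positive control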;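 note: 100% = tunicamycin at 10 µg/mL and 0% = DMSO alone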
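assay system = CHO CHOP reporter cells | amount = 500 CHO-CHOP cells per well | buffer or medium = F12 with 10% FBS | incubation = 16-18 h cell attachment, then 6 h compound exposure, 37 °C | detection = luminescence read with Steady-Glo | read-out = percent activation relative to tunicamycin control | controls = tunicamycin high control, DMSO low control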
An asterisk follows results filed as active. Many of the other results were omitted from the sample, so hits are more common in it than they were.

CC(C)(C)C(=O)n1nc(-c2ccccc2)oc1=O was read as XBP1 UPR activ 0, CHOP inhibitor 70*, CTSL1 counter 0, UCH37 inh 1 and UPR CHOP act 1.
`Cc1cc(C)c(S(=O)(=O)N=C2C=C(Sc3ncn[nH]3)C(=O)c3ccccc32)cc1C` gave UCH37 inh 31*.
For CCOC(=O)C1=C(C)NC(=S)NC1c1ccco1 (stereo not drawn) the results were XBP1 UPR activ -1, CHOP inhibitor 4, CTSL1 counter 3, UCH37 inh 3 and UPR CHOP act 1.
CC(CC(=O)c1cccs1)CC(=O)c1cccs1 was read as XBP1 UPR activ 4, CHOP inhibitor 16, CTSL1 counter 0, UCH37 inh 3 and UPR CHOP act 3.
COc1ccc(C(=NO)C(C)(C)NO)cc1 was read as UCH37 inh 0.
Cc1cc(C(=O)CN2C(=O)CN(C)C2=O)c(C)n1-c1cccc(S(=O)(=O)N2CCOCC2)c1 was read as XBP1 UPR activ 1, CHOP inhibitor 15, CTSL1 counter 1, UCH37 inh 1 and UPR CHOP act -1.
For N#C/C(=C\C=C\c1ccccc1)C(=O)Nc1ccccc1 the results were XBP1 UPR activ 4, CHOP inhibitor 73*, CTSL1 counter 2, UCH37 inh 2 and UPR CHOP act 2.
For CCOc1ccc(C=NOCC(=O)NCc2cccs2)cc1 the results were UCH37 inh -2.
`CCOC(=O)N1CCC(N2Cc3cccc(C(=O)NCc4ccccn4)c3C2=O)CC1` gave XBP1 UPR activ -2, CHOP inhibitor -8, CTSL1 counter 27*, UCH37 inh 6 and UPR CHOP act 0.
For COc1ccccc1NN=Cc1c(CO)cnc(C)c1O the results were UCH37 inh 0.
`Cc1ccc(-c2n[nH]c(=S)n2N=C/C=C/c2ccccc2[N+](=O)[O-])cc1` gave UCH37 inh 7.
For O=C(O)CCC(=NNC(=O)CNC(=O)c1ccc(F)cc1)c1ccccc1 the results were UCH37 inh 5.
For CCOC(=O)c1[nH]c2cc3c(cc2c1NC(=O)CN1CC(C)CC(C)C1)OCO3 (stereo not drawn) the results were XBP1 UPR activ -4, CHOP inhibitor 79*, CTSL1 counter 3, UCH37 inh -50 and UPR CHOP act 0.
For Cn1ccsc1=NS(=O)(=O)c1ccc(F)cc1 the results were UCH37 inh 0.
CCOc1ccc(-c2cc(CCCC(=O)NCc3ccco3)no2)cc1 was read as XBP1 UPR activ -4, CHOP inhibitor 84*, CTSL1 counter 2, UCH37 inh 3 and UPR CHOP act -4.
`CCN1CCN(C(=O)/C=C/c2ccc(C(C)C)cc2)CC1` gave XBP1 UPR activ 1, CTSL1 counter 17*, UCH37 inh 2 and UPR CHOP act -2.
`Cc1ccc(C)c(NC2=C(Cl)C(=O)OC2OC(=O)c2ccco2)c1` (stereo not drawn) gave XBP1 UPR activ -5, CHOP inhibitor -25, CTSL1 counter 10, UCH37 inh 5 and UPR CHOP act -1.
For O=c1cc(Nc2cccc(Br)c2)[nH]c(=O)[nH]1 the results were XBP1 UPR activ 0, CHOP inhibitor 18, CTSL1 counter -9, UCH37 inh 5 and UPR CHOP act 0.
For CCCCOc1ccc(/C=C/C(=O)Nc2ccc(C(N)=O)cc2)cc1 the results were XBP1 UPR activ -4, CHOP inhibitor -7, CTSL1 counter 3, UCH37 inh -7 and UPR CHOP act 0.
`O=C(Nc1cccc(C(F)(F)F)c1)c1cccnc1NCCO` gave XBP1 UPR activ -6, CTSL1 counter 2, UCH37 inh -20 and UPR CHOP act -1.
`O=C(N/N=C/c1cccnc1)c1cc2c(ccc3ccccc32)o1` gave XBP1 UPR activ 0, CHOP inhibitor 91*, CTSL1 counter 4 and UPR CHOP act -1.
For Cc1ccc(SCc2c(C(=O)NN=Cc3ccc4c(c3)OCO4)nnn2-c2nonc2N)cc1 the results were UCH37 inh -30.
`CCCCNC(=O)CCCCC(=O)NN=Cc1ccccc1Cl` gave UCH37 inh 0.
C=CCn1c(C)cc(C(=O)Cn2ncc(Cl)c(Cl)c2=O)c1C was read as CHOP inhibitor 75*, CTSL1 counter 4 and UCH37 inh 3.
For NS(=O)(=O)c1ccc(N2N=C(c3ccccc3)CC2c2cccc(F)c2)cc1 (stereo not drawn) the results were CHOP inhibitor 83*, CTSL1 counter 2 and UCH37 inh inactive.
Screening Cc1ccc(C(=O)NCCNc2nc3cc(C)c(C)cc3cc2C)cc1 returned XBP1 UPR activ 22, CHOP inhibitor 12, CTSL1 counter 0, UCH37 inh -4 and UPR CHOP act -1.
COc1ccc(/C=N/Nc2nc(Nc3ccccc3)nc(N3CCCC3)n2)cc1[N+](=O)[O-] was read as XBP1 UPR activ 13, CHOP inhibitor 84*, CTSL1 counter -1 and UPR CHOP act 39.
Screening COc1ccc(-c2cc3c(=O)n(CC(=O)NCCCN4CCN(Cc5ccccc5)CC4)ncn3n2)cc1 returned XBP1 UPR activ -7, CTSL1 counter 5, UCH37 inh -8 and UPR CHOP act 1.
`CC(=NN1CCN(C)CC1)c1ccc(OC(F)F)cc1` gave UCH37 inh 5.
CC(C)c1ccc(/C=c2\sc3nc(-c4ccncc4)nn3c2=O)cc1 was read as XBP1 UPR activ 2, CHOP inhibitor 71*, CTSL1 counter -3 and UPR CHOP act 2.
For O=C(CN1CCCCC1)NN=Cc1ccc(Cl)cc1 the results were UCH37 inh 1.
`CC(=O)c1sc(NC(=O)COc2ccccc2)nc1C` gave XBP1 UPR activ 3, CHOP inhibitor -10, CTSL1 counter -4, UCH37 inh 1 and UPR CHOP act 4.
COc1ccc(-c2cc(C(=O)N3CC4(C)CC3CC(C)(C)C4)no2)cc1OC (stereo not drawn) was read as XBP1 UPR activ -1, CHOP inhibitor 73*, CTSL1 counter 17*, UCH37 inh 1 and UPR CHOP act 0.
